# Source: PubChem BioAssay (Johns Hopkins Ion Channel Center)
# Sampled rows, rich in hits. Any-hit rate of the full collection: about 2.3%.
# TRPC6 activator = mouse TRPC6 channel activators, primary screen, cell-based, HEK293, membrane potential dye. Short transient receptor potential channel 6 (Mus musculus), Q61143. HEK293-TRPC6 membrane potential dye fluorescence; hits give high values. B-score at 10 µM. hit rate 0.13% among 310,000. AID 2550, 2010;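 active = B-score of the integrated fluorescence ratio above library mean plus 3 SD, and starting fluorescence ratio within library mean plus 5 SD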;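 note: higher score means more depolarization so channel activation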
# Target sequence (Q61143 whole entry, looked up): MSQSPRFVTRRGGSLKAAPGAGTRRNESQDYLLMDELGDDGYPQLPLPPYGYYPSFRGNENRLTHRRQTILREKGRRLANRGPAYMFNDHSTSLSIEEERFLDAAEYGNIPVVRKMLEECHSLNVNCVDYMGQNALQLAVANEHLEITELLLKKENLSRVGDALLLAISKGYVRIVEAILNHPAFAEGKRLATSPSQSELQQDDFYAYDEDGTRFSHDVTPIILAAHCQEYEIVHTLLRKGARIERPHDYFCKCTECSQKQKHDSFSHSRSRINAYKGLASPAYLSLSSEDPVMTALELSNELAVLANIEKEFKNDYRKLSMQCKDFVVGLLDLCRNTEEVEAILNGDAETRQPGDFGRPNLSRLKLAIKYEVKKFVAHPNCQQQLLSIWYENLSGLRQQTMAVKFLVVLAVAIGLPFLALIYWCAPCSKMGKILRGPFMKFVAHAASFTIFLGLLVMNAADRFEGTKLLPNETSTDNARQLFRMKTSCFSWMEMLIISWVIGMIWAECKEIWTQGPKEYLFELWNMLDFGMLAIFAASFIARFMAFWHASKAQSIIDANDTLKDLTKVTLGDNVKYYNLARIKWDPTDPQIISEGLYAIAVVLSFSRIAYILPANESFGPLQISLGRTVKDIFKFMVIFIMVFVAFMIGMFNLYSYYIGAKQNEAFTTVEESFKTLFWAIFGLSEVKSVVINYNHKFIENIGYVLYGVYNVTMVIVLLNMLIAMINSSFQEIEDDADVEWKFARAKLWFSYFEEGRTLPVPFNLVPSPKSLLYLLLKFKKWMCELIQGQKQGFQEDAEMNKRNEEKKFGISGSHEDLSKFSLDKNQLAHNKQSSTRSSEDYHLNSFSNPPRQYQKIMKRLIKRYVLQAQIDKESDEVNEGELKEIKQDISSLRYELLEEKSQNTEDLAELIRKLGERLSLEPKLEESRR
# TRPC4 PAM = positive allosteric modulators of TRPC4, primary screen, cell-based, mouse TRPC4beta, HEK293 mu-opioid, Fluo-4 calcium; AID 2227, 2009; hit rate 0.42% among 310,000; B-score at 10 µM; DAMGO EC20, Fluo-4 Ca2+ flux; hits give high values;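 active = B-score of calcium response area above 5 SD of library B-scores, with initial fluorescence ratio within 5 SD of library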;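 note: B-score of integrated fluorescence ratio over time as area under calcium response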
# TRPC4 inh = inhibitors of mouse TRPC4 channel, primary screen, Fluo4 calcium, HEK293 TRPC4beta/mu-opioid cells | Short transient receptor potential channel 4 (Mus musculus), Q9QUQ5 | DAMGO-evoked Fluo4 calcium flux; hits give low values | B-score at 10 µM | hit rate 0.39% among 300,000;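 active = B-score over 3 SD under the library average, no early fluorescence shift, positive overall ratio signal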
#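 Signal: kinetic Fluo4 fluorescence imaging of calcium influx. Material: stable TRPC4beta/mu-opioid receptor HEK293 cells. Probe or stimulus: DAMGO in two steps, submaximal then maximal.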
# TRPC4 act = activators of mouse TRPC4 channel, primary screen, Fluo4 calcium, HEK293 TRPC4beta/mu-opioid cells; Short transient receptor potential channel 4 (Mus musculus), Q9QUQ5; Fluo4 calcium fluorescence; hits give high values; B-score at 10 µM; hit rate 0.49% among 310,000;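 active = B-score above 5 SD of library B-scores, and initial fluorescence ratio not above library mean plus 5 SD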;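 note: positive B-score marks a calcium rise read as TRPC4 activation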
#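 Technique: kinetic Fluo4 calcium fluorescence; Test system: TRPC4beta and mu-opioid receptor HEK293 stable cells; Measure: B-scored integrated calcium fluorescence ratio; Benchmarks: low control buffer alone, high control maximal DAMGO; Schedule: 45 min room-temperature Fluo4 loading, 110 s read.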
# TRPC6 inh = mouse TRPC6 channel inhibitors, primary screen, cell-based, HEK293, membrane potential dye | ACh-evoked depolarization; hits give low values | B-score at 10 µM | hit rate 1.1% among 310,000 | Short transient receptor potential channel 6 (Mus musculus), Q61143;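 active = B-score under library mean minus 3 SD, initial fluorescence not abnormally high, positive integrated signal ratio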;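 note: B-score derived from integrated fluorescence ratio over the kinetic read; more negative B-score means stronger inhibition of depolarization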
# TRPC4 spec 2 = second check of whether TRPC6 inhibitors also affect mouse TRPC4 | shares compounds with TRPC6 inh | HEK293 TRPC4/MOR, membrane potential dye fluorescence; channel activated by saturating DAMGO dose | inhibition, % at 10 µM | hit rate 42% among 920 | AID 2776;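 active = compounds whose fluorescence signal differed from control wells by over 3 SD, either direction, in both duplicate plates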
# TRPC4 spec = mouse TRPC4 modulation by TRPC6 hits, confirmation, selectivity assay for TRPC6 inhibitor project, cell-based, HEK293 TRPC4/mu-opioid, membrane potential dye; activity change, negative = inhibition, % at 10 µM; membrane potential fluorescence; shares compounds with TRPC6 inh; hit rate 61% among 920;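 active = rise or fall in signal beyond 3 SD of buffer-only wells in both replicate plates, either sign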;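 note: integrated kinetic ratio of fluorescence range over baseline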
# HEK293 MPD ctr 2-1 = nonspecific membrane potential effects, parental HEK293, confirmation, counter-screen for TRPC6 inhibitor project, cell-based, second counter screen | shares compounds with TRPC6 inh | parental HEK293 membrane potential dye fluorescence; maximal acetylcholine challenge after compound addition | signal change vs control, % at 10 µM | hit rate 31% among 920 | AID 2779, 2010;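 active = membrane potential signal moving either way by over 3 SD of the maximum-effect control, in both duplicate plates, meaning non-specific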
# HEK293 MPD ctr-1 = membrane potential modulation in parental HEK293, confirmation, counter-screen for TRPC6 inhibitor project, cell-based; parental HEK293 membrane potential dye fluorescence; AID 2780, 2010; hit rate 60% among 920; shares compounds with TRPC6 inh; membrane potential signal change, % at 10 µM;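 active = membrane potential signal shifting up or down by more than 3 SD of buffer-only wells, on both duplicate plates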
# HEK293 MPD ctr-2 = parental HEK293 membrane potential modulation, confirmation, counter-screen for TRPC6 modulator project, cell-based. shares compounds with TRPC6 inh. membrane potential dye fluorescence. membrane potential signal change, % at 10 µM. hit rate 51% among 2,400;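 active = membrane potential signal moves up or down beyond 5 SD from buffer-only wells, on both duplicate plates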
# HEK293 MPD ctr 2-2 = parental HEK293 nonspecific activity of TRPC6 modulators, second screen. shares compounds with TRPC6 inh. hit rate 14% among 2,400. inhibition, % at 10 µM. membrane potential dye fluorescence; after compound, maximal acetylcholine stimulation;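 active = membrane potential signal drops by more than 5 SD from the mean control signal, in both duplicate plates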;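 note: plate controls were acetylcholine ECmax control wells for no effect and buffer only wells for full effect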
# TRPC4/MOR mod = TRPC4 modulation by TRPC6 hit compounds, confirmation, selectivity assay for TRPC6 modulator project, cell-based, HEK293 TRPC4/mu-opioid, membrane potential dye, mouse. shares compounds with TRPC6 inh. membrane potential fluorescence. hit rate 69% among 2,400. percent change from control (negative = decrease, positive = increase), % at 10 µM. AID 488927, 2010;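 active = membrane potential signal moved up or down beyond 5 SD of buffer control wells, in both duplicate plates, actives on both sides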;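 note: plate controls were assay buffer wells for no effect and DAMGO maximal-effect wells for full effect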
# TRPC4/MOR inh 2 = second selectivity test of TRPC6 modulators against mouse TRPC4; AID 488928; inhibition, % at 10 µM; shares compounds with TRPC6 inh; hit rate 55% among 2,400; HEK293 TRPC4/mu-opioid, membrane potential dye fluorescence; stimulated with maximal-effect DAMGO;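 active = drop in membrane potential signal beyond 5 SD of the control wells in both duplicate plates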;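 note: TRPC4 counter screen for TRPC6 hits run under conditions tuned for TRPC6 not TRPC4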
# TRPC6 block conf = mouse TRPC6 channel inhibitors, confirmation, HEK293 cells, membrane potential dye, duplicate; inhibition, % at 10 µM; hit rate 43% among 3,300; shares compounds with TRPC6 inh; ACh-evoked depolarization;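 active = fluorescence ratio falls more than 5 SD below the full-stimulation control mean, in both duplicate runs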;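 note: integrated fluorescence ratio of peak minus minimum over baseline after agonist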
# TRPC6 act conf = mouse TRPC6 channel activators, confirmation, HEK293 cells, membrane potential dye, duplicate; shares compounds with TRPC6 inh; HEK293-TRPC6 membrane potential dye fluorescence, FDSS; activation, % at 10 µM; hit rate 11% among 2,800; AID 488961, 2010;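 active = ratio signal rise beyond 5 SD above unstimulated control wells' mean, seen in both duplicate runs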;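 note: plate controls were buffer EC0 wells for no effect and acetylcholine ECmax response for full effect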
# Active calls of the source: *; i = inactive; · = no result given; + = active, no number.
SMILES,TRPC6 activator,TRPC4 PAM,TRPC4 inh,TRPC4 act,TRPC6 inh,HEK293 MPD ctr-2,HEK293 MPD ctr 2-2,TRPC4/MOR mod,TRPC4/MOR inh 2,TRPC6 block conf,TRPC6 act conf,others
O=C(CN(Cc1ccco1)C(=O)CNS(=O)(=O)c1ccc(F)cc1)NCCc1ccccc1,i,i,i,i,-5.29*,i,i,12.5%*,i,i,i,
COC(=O)c1[nH]c2ccc(Br)cc2c1NC(=O)CN1CCN(C2CCCCC2)CC1,i,i,i,i,-16.8*,·,·,·,·,94.1%*,i,TRPC4 spec 2=29.5%*;TRPC4 spec=-24.1%*;HEK293 MPD ctr 2-1=20.0%*;HEK293 MPD ctr-1=-268.5%*
Cc1ccc2nc(C)c3c(c2c1)N(c1ccc(F)cc1)CC3,i,i,-6*,i,-9.56*,·,·,·,·,105.3%*,i,TRPC4 spec 2=34.5%*;TRPC4 spec=i;HEK293 MPD ctr 2-1=27.0%*;HEK293 MPD ctr-1=-193.5%*
CCOC(=O)N1CCN(Cc2nc(-c3ccc(OC)cc3)no2)CC1,i,i,i,i,i,·,·,·,·,·,·,
O=S(=O)(/C=C/c1ccccc1)NC1CCCCCCC1,i,i,i,i,i,·,·,·,·,·,·,
CCN(CC)CCC(=O)N1c2ccccc2Sc2ccc(Cl)cc21,i,i,i,i,-5.37*,216.5%*,i,35.0%*,45.5%*,78.5%*,·,
Cc1c(N)ccc(-n2nc3ccccc3n2)c1C,i,i,i,i,i,·,·,·,·,·,·,
c1ccc(-c2nc3c(ccc4ccccc43)[nH]2)nc1,i,i,i,i,-6.24*,i,i,-9.0%*,28.0%*,i,i,
COc1ccc(-c2nc3ccccc3[nH]2)cc1,i,i,i,i,i,·,·,·,·,·,·,
CSc1ccc(CNC(=O)C2CCC(=O)N(Cc3cccc(F)c3)C2)cc1 (stereo not drawn),i,i,i,i,i,·,·,·,·,·,·,
CC1(C)CC(=O)C2=C(C1)NC1=C(C(=O)c3ccccc31)C2c1cc([N+](=O)[O-])ccc1O (stereo not drawn),i,i,i,i,-5.41*,i,i,-13.0%*,66.5%*,42.0%*,i,
CCOC(=O)CN1C(=O)C(=O)N(Cc2cccc(C)c2)C1=O,i,i,i,i,i,·,·,·,·,·,·,
O=C(c1ccco1)N1CCN(S(=O)(=O)c2ccc(Oc3ccccc3)cc2)CC1,i,i,i,i,-12.7*,·,·,·,·,i,i,TRPC4 spec 2=i;TRPC4 spec=2.1%*;HEK293 MPD ctr 2-1=232.5%*;HEK293 MPD ctr-1=1.1%*
CCN1CCN(C2=C(NS(=O)(=O)c3ccc(NC(C)=O)cc3)C(=O)c3ccccc3C2=O)CC1,i,i,i,i,i,·,·,·,·,·,·,
C=CCn1c(=N)c(C(=O)NCCCOC)cc2c(=O)n3cc(C)ccc3nc21,i,i,i,i,-7.53*,·,·,·,·,i,i,TRPC4 spec 2=i;TRPC4 spec=2.7%*;HEK293 MPD ctr 2-1=-54.0%*;HEK293 MPD ctr-1=4.9%*
Cc1cc(C)cc(N(C(=O)c2snc(C(N)=O)c2N)C(C(=O)NCC2CCCO2)c2ccc(C)o2)c1 (stereo not drawn),i,i,i,i,-5.41*,i,i,18.5%*,40.5%*,i,·,
CSC1=N/C(=C\c2ccc(Cl)cc2)C(=O)N1N(C)C,i,i,i,i,i,·,·,·,·,·,·,
CC(=O)C1=C(O)C(=O)N(C)C1c1ccccc1[N+](=O)[O-] (stereo not drawn),i,i,i,i,i,·,·,·,·,·,·,
CCN(CC)c1ccc(-c2sc(Nc3ccccc3)n[n+]2-c2ccc(F)cc2)cc1,18.7*,i,i,i,i,+,i,204.0%*,i,i,225.5%*,
O=C(/C=C/c1cn(CC(O)CN2CCCCC2)c2ccccc12)c1ccccc1 (stereo not drawn),i,i,i,i,-6.38*,294.0%*,i,i,84.0%*,73.5%*,·,
CN(C)CCn1c(=O)n(C2CCCCC2)c(=O)c2c3c(sc21)CCCCC3,i,i,i,i,i,·,·,·,·,·,·,
CC(C)CC1CCCCC1OC(=O)C[N+]1(C)CCCCC1 (stereo not drawn),i,i,i,i,-8.67*,·,·,·,·,87.1%*,i,TRPC4 spec 2=i;TRPC4 spec=i;HEK293 MPD ctr 2-1=15.5%*;HEK293 MPD ctr-1=i
